From ChEMBL document CHEMBL3872228, “A new scaffold of topoisomerase I inhibitors: Design, synthesis and biological evaluation” (2016)
Activity calls are given as the source filed them. The rule behind the calls is not given here.

Tests used:
[1] = Growth inhibition of human MSTO-211H cells after 72 hrs by trypan blue assay; format: functional
Method in brief: (§1)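 Medium: HeLa in F-12 [HAM]; H460 and MSTO-211H in RPMI 1640 plus Hepes, pyruvate and glucose. All media contained 10% heat-inactivated FCS and antibiotics; 37°C, 5% CO2. 3–4 × 10^4 cells/well grew 24 h, then test agents were added at various concentrations for 72 h. Viability by trypan blue; GI50 = concentration giving 50% reduction in cell number vs control.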

[2] = Growth inhibition of human HeLa cells after 72 hrs by trypan blue assay; format: functional; method in brief: as §1
[3] = Growth inhibition of human H460 cells after 72 hrs by trypan blue assay; format: functional; conditions: NCI-H460, 72 h; method in brief: as §1
[4] = target: T1, DNA topoisomerase 1 (Homo sapiens) (UniProt P11387); assay: Inhibition of human recombinant topoisomerase 1 catalytic activity assessed as decrease in relaxation of supercoiled pBR322 DNA at 100 uM after 60 mins by agarose gel electrophoresis
T1 sequence (whole entry): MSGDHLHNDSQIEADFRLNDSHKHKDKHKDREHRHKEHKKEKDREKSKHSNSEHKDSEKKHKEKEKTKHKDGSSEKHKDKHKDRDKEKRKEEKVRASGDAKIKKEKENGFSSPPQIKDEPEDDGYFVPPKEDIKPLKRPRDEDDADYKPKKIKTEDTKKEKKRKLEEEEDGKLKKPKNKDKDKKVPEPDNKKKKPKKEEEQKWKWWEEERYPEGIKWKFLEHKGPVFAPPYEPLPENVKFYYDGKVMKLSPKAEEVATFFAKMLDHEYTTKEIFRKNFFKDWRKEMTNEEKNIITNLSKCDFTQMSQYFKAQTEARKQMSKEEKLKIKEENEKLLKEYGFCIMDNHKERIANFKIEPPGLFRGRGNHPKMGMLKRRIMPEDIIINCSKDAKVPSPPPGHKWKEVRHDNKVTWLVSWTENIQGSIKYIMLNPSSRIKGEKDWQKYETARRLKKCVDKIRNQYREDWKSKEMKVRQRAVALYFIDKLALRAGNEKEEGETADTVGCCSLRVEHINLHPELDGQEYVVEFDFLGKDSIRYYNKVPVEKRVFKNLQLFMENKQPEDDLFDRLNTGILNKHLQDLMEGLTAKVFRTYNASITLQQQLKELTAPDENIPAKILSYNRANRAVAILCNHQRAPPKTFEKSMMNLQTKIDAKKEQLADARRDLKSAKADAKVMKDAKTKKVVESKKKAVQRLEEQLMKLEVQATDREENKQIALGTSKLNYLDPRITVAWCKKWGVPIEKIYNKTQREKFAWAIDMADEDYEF
Method in brief: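 Supercoiled pBR322 plasmid (0.25 µg) with 2U human recombinant topoisomerase I plus test compound, 60 min at 37 °C. Stopped with SDS stop buffer and proteinase K (50 µg/mL), a further 30 min at 37 °C. Run on 1% agarose; post-stained with ethidium bromide 1 µg/mL in TAE and imaged under UV.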

[5] = target: T1, DNA topoisomerase 1 (Homo sapiens); assay: Poison activity at human recombinant topoisomerase 1 assessed as enzyme-supercoiled pBR322 DNA cleavable complex at 25 to 100 uM after 60 mins by agarose gel electrophoresis
[6] = Binding affinity to DNA (unknown origin) assessed as induction of negative LD signal at 260 nm at 1.2 x 10^-5 M by linear flow dichroism method; conditions: in the assay text read “380 to 520 nm” for “260 nm”
Method in brief: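 Linear flow dichroism: aqueous DNA solutions at 1.9 × 10^-3 M in ETN buffer (10 mM TRIS, 1 mM EDTA, pH 7.0, 0.01 M NaCl); spectra recorded at 25°C at [drug]/[DNA] ratios of 0 and 0.08.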

[7] = target: T1, DNA topoisomerase 1 (Homo sapiens); assay: Poison activity at human recombinant topoisomerase 1 assessed as enzyme-supercoiled pBR322 DNA cleavable complex at 500 uM after 60 mins by agarose gel electrophoresis

Which GI50 [1] does the source give for C=CC[C@@]12CCN[C@@H]1n1c3nc4ccc(OC)cc4cc3c(=O)c3cc(OC)cc2c31 here?
Its GI50 is 13.5 µM.

And the GI50 [2]?
Its GI50 is 16.6 µM.

What about the GI50 [3] of the same compound?
The GI50 was 18.6 µM.

What does the source list for C=CC[C@@]12CCN(C)[C@@H]1n1c3nc4ccc(OC)cc4cc3c(=O)c3cc(OC)cc2c31?
GI50 [1]: 34.2 µM; GI50 [2]: 18.3 µM; GI50 [3]: 50 µM

What does the source list for C=CC[C@@]12CCN(C(=O)OC(C)(C)C)[C@@H]1n1c3nc4ccc(O)cc4cc3c(=O)c3cccc2c31?
GI50 [1]: 24.1 µM; GI50 [2]: 30.5 µM; GI50 [3]: 32.7 µM

For CC(C)(C)OC(=O)N1CC[C@@]2(CCO)c3cccc4c(=O)c5cc6cc(O)ccc6nc5n(c34)[C@@H]12, which GI50 [1] is on record?
The GI50 was 13.7 µM.

What about the GI50 [2] of the same compound?
The GI50 was 13 µM.

And the GI50 [3]?
The GI50 was 26.8 µM.

Which results are given for C=CC[C@@]12CCN[C@@H]1n1c3nc4ccc(O)cc4cc3c(=O)c3cccc2c31?
GI50 [1]: 18.7 µM; GI50 [2]: 19 µM; GI50 [3]: > 50 µM

What does the source list for C=CC[C@@]12CCN[C@@H]1n1c3nc4ccc(O)cc4cc3c(=O)c3cc(O)cc2c31?
GI50 [1]: 7 µM; GI50 [2]: 15.3 µM; GI50 [3]: 4.8 µM

With C=CC[C@@]12CCN(C(=O)OC(C)(C)C)[C@@H]1n1c3nc4ccc(O)c(CN(C)C)c4cc3c(=O)c3cccc2c31 as the compound, how does the GI50 [1] read?
Its GI50 is 22.8 µM.

What about the GI50 [2] of the same compound?
Its GI50 is 35.2 µM.

What about the GI50 [3] of the same compound?
The GI50 was 17.8 µM.

Which GI50 [1] does the source give for C=CC[C@@]12CCN[C@@H]1n1c3nc4ccccc4cc3c(=O)c3cc(OC)cc2c31 here?
The GI50 was 14.4 µM.

What about the GI50 [2] of the same compound?
The GI50 was 30.7 µM.

And the GI50 [3]?
Its GI50 is 32.2 µM.

With C=CC[C@@]12CCN[C@@H]1n1c3nc4ccccc4cc3c(=O)c3cccc2c31 as the compound, how does the GI50 [1] read?
The GI50 was 13 µM.

What about the GI50 [2] of the same compound?
Its GI50 is 16.5 µM.

And the GI50 [3]?
The GI50 was 14.4 µM.

For CC[C@@]1(O)C(=O)OCc2c1cc1n(c2=O)Cc2cc3ccccc3nc2-1 [CAMPTOTHECIN], which GI50 [1] is on record?
The GI50 was 0.0021 µM.

What about the GI50 [2] of the same compound?
The GI50 was 0.0054 µM.

What about the GI50 [3] of the same compound?
The GI50 was 0.002 µM.

With C=CC[C@@]12CCN[C@@H]1n1c3nc4ccc(O)c(CN(C)C)c4cc3c(=O)c3cccc2c31 as the compound, how does the GI50 [1] read?
The GI50 was 29.1 µM.

What about the GI50 [2] of the same compound?
The GI50 was 29.3 µM.

And the GI50 [3]?
Its GI50 is 26.2 µM.

Which results are given for COc1ccc2nc3c(cc2c1)c(=O)c1cccc2c1n3[C@H]1NCC[C@@]21CCO?
GI50 [1]: 1.9 µM; GI50 [2]: 1.4 µM; inhibition [4]: Active; Activity [5]: Active; GI50 [3]: 0.85 µM; Activity [6]: Active

With CN(C)Cc1c(O)ccc2nc3c(cc12)c(=O)c1cccc2c1n3[C@H]1N(C(=O)OC(C)(C)C)CC[C@@]21CCO as the compound, how does the GI50 [1] read?
Its GI50 is 20 µM.

What about the GI50 [2] of the same compound?
The GI50 was 13 µM.

And the GI50 [3]?
The GI50 was 16.4 µM.

For C=CC[C@@]12CCN[C@@H]1n1c3nc4ccc(OC)cc4cc3c(=O)c3cccc2c31, which GI50 [1] is on record?
Its GI50 is 7.8 µM.

And the GI50 [2]?
Its GI50 is 14.8 µM.

And the inhibition [4]?
Its inhibition is “Active”.

And the Activity [7]?
The Activity was “Active”.

What about the GI50 [3] of the same compound?
The GI50 was 8.9 µM.

What about the Activity [6] of the same compound?
Its Activity is “Active”.
